Published values of several laboratories.
Target: Serine/threonine-protein kinase TAO1 (TAOK1, Homo sapiens, UniProt Q7L7X3)
One construct used (Q7L7X3 1-1001): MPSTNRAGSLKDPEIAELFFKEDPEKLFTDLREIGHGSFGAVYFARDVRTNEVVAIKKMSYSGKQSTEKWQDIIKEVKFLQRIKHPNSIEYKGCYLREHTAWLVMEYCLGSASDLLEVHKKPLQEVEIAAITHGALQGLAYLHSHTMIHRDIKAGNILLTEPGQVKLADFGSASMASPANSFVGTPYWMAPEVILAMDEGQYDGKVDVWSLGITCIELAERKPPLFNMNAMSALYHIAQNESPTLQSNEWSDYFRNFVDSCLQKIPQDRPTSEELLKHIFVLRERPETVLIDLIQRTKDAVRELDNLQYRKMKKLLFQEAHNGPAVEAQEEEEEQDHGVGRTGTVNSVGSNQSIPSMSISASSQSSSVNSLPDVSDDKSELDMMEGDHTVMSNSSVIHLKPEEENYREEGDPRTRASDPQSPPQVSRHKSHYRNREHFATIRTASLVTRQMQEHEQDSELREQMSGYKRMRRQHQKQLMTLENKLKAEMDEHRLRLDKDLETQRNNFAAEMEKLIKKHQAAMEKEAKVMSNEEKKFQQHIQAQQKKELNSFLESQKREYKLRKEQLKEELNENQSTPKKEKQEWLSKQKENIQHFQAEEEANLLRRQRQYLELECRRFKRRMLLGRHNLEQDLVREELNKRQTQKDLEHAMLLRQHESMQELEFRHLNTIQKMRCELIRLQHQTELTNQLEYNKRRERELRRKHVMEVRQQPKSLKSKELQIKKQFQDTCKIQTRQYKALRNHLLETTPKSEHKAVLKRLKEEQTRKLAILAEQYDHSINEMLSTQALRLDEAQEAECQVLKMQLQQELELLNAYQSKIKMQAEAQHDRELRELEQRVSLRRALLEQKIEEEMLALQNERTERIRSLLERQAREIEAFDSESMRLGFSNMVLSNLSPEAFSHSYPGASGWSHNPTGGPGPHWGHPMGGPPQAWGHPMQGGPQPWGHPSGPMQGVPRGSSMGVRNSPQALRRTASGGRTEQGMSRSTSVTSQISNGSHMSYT

COc1ccnn2ncc(-c3ccnc(N(C)C)n3)c12 — remaining binding (binding; 1 µM): 81%
CNC(=O)c1ccccc1Nc1cc(Nc2ccc(N3CCOCC3)cc2OC)ncc1C(F)(F)F — remaining binding (binding; competition with immobilised ligand; 1 µM): < 10%
COc1cnc(Nc2cccc(S(N)(=O)=O)c2)nc1N1CCN(c2ccccc2)C(=O)C1 — remaining binding (binding; competition with immobilised ligand; 1 µM): 86%
CC(=O)Nc1c(C(C)=O)c(=O)n(C)c2nc(-c3ccc(Cl)cc3Cl)c(-c3ccc(Cl)cc3)cc12 — remaining binding (cell-free assay; competition with immobilised ligand; 1 µM): 89%
F[C@@H]1CCN(c2nccc(-c3cnn4ncccc34)n2)C1 — remaining binding (binding; 1 µM): 100%
O=C(NCCCN1CCOCC1)c1ccc(Nc2nccc(-c3cc4ccccc4s3)n2)cc1 — remaining binding (binding; competition with immobilised ligand; 1 µM): 82%
O=C(Nc1c[nH]nc1C(=O)NC1CCNCC1)c1cc(F)cc(F)c1 — remaining binding (binding; competition with immobilised ligand; 1 µM): 80%
COc1cnc(Nc2cccc(S(N)(=O)=O)c2)nc1N1CCN(c2ccccc2)CC1 — remaining binding (binding; competition with immobilised ligand; 1 µM): 80%
C[C@@H]1CCN(c2nccc(-c3cnn4ncccc34)n2)C1 — remaining binding (binding; 1 µM): 83%
CCC(=N\O)/C(C)=C/c1ccc(F)cc1 — remaining binding (cell-free assay; competition with immobilised ligand; 1 µM): 100%
CCN1CCN(Cc2ccc(C(=O)Nc3ccc(C)c(Oc4ccc5c(c4)CC(=O)N5)c3)cc2C(F)(F)F)CC1 — remaining binding (binding; competition with immobilised ligand; 1 µM): 100%
COCCOc1nc(-c2ccc(Cl)nc2)nc2c1CN(C(=O)c1ncn3ccccc13)CC2 — remaining binding (cell-free assay; competition with immobilised ligand; 0.1 µM): 100%
O=C(NCCCN1CCOCC1)c1ccc(Nc2ncc(Cl)c(-c3ccc(Cl)s3)n2)cc1 — remaining binding (binding; competition with immobilised ligand; 1 µM): 43%
C=CC(=O)N1CCC(C(=O)NCC(=O)N2CCN(c3nc(-c4cnc(N)nc4C(F)F)nc(N4CCOCC4)n3)CC2)CC1 — remaining binding (binding; competition with immobilised ligand; 1 µM): 80%
COc1ncc2cc3ccccc3nc2c1C#N — remaining binding (cell-free assay; competition with immobilised ligand; 5 µM): 100%
Cc1cnn2ncc(-c3ccnc(N(C)C)n3)c2c1 — remaining binding (binding; 1 µM): 92%
O=C1NC(c2ccccn2)Sc2ccccc21 (centres unmarked) — remaining binding (cell-free assay; competition with immobilised ligand; 1 µM): 96%
CN(C)c1ncc(F)c(-c2cnn3ncccc23)n1 — remaining binding (binding; 1 µM): 73%
Nc1cnc(N2CCc3cc(S(=O)(=O)Nc4c(F)cc(Cl)cc4F)cc(N4CCCC4=O)c32)nc1 — remaining binding (cell-free assay; competition with immobilised ligand; 1 µM): 80%
c1cnn2ncc(-c3ccnc(N4CCC45COC5)n3)c2c1 — remaining binding (binding; 1 µM): 58%
O=C(c1ccc(Nc2nccc(-c3cc4ccccc4s3)n2)cc1)N1CCC(N2CCCC2)CC1 — remaining binding (binding; competition with immobilised ligand; 1 µM): 82%
N[C@H]1CCN(c2nccc(-c3cnn4ncccc34)n2)C1 — remaining binding (binding; 1 µM): 87%
CC1=C(C#N)[C@@H](c2ccc3[nH]nc(C)c3c2)C(C#N)=C(c2ccc(Cl)cc2)N1 — remaining binding (cell-free assay; competition with immobilised ligand; 1 µM): 100%
